Assay results of several laboratories.
Protocols differ between the studies behind these lines.
Target: Serine/threonine-protein kinase MARK2 (MARK2, Homo sapiens, UniProt Q7KZI7)
Observed: enzyme activity
Action: inhibitor

CC(C)(O)[C@H]1CC[C@H](Nc2ccc3ncc(-c4cccc(C(F)(F)F)c4)n3n2)CC1
remaining activity (1 µM): 101%

CN1CCc2cc(Nc3ncc(C4CC4)c(NCCCNC(=O)C4CCC4)n3)ccc2C1
remaining activity (radiometric; 1 µM): 3%

CCN(CC)c1ccc(C2=NNC(=O)CC2C)cc1[N+](=O)[O-] (centres unmarked)
remaining activity (10 µM): 90%

COc1cc(Nc2cnc(C#N)c(O[C@H](C)CN(C)C)n2)ncc1-c1cnn(C)c1
remaining activity (radiometric; 1 µM): 111%

Cc1sc(C(=O)NC2COC2)cc1-n1cc(NC(=O)Nc2c(F)cccc2Cl)cn1
remaining activity (10 µM): 99.8%

NS(=O)(=O)c1ccc(CNc2nc(Nc3cccc(NC(=O)N4CCCC4)c3)ncc2Br)cc1
remaining activity (radiometric; 1 µM): 57%

Cn1c(=O)n(-c2ccc(C(C)(C)C#N)cc2)c2c3cc(-c4cnc5ccccc5c4)ccc3ncc21
remaining activity (10 µM): 86%

CC(C)(C)c1nc(-c2cccc(NS(=O)(=O)c3c(F)cccc3F)c2F)c(-c2ccnc(N)n2)s1
remaining activity (radiometric; 1 µM): 94%

Cc1nn(CC(F)(F)F)cc1Nc1ncc(Br)c(NCc2ccc(S(N)(=O)=O)cc2)n1
remaining activity (radiometric; 1 µM): 89%

CCCOc1ccc(OC)c(F)c1C(=O)c1ccc(C(=O)N[C@@H]2CNC[C@H]2NC(=O)c2ccc3[nH]ncc3c2)cc1
remaining activity (10 µM): 33%

O=C(Nc1cnn(-c2csc(C(=O)NC3COC3)c2)c1)Nc1c(F)cccc1Cl
remaining activity (5 µM): 90.7%

Cc1nn(CC(F)(F)F)cc1Nc1ncc(C2CC2)c(NCCc2c[nH]cn2)n1
remaining activity (radiometric; 1 µM): 90%

CC(C)(C)c1nc2c(s1)c1nc(N)ncc1c1ccc(NS(=O)(=O)c3c(F)cccc3F)c(F)c12
remaining activity (radiometric; 1 µM): 92%

Cc1nn(CC(F)(F)F)cc1Nc1ncc(Br)c(NCCCNC(=O)C2CCC2)n1
remaining activity (radiometric; 1 µM): 19%

Cc1cnc(NC2CCOCC2)nc1-n1cnc(C(=O)NC(CN)c2cc(F)cc(Cl)c2)c1 (centres unmarked)
remaining activity (radiometric; 1 µM): 45%

COc1cc(Cl)c(C(=O)N[C@@H](CN[C@H]2CC[C@@H](N)CC2)Cc2ccc(C#N)cc2)cc1-c1ccc(CN[C@H](C)c2ccc(C)cc2)o1
remaining activity (1 µM): 98%

Oc1cccc(-c2nc(N3CCOCC3)c3oc4ncccc4c3n2)c1
remaining activity (10 µM): 107%
